Where “and” joins values, the source holds several entries; their conditions need not be identical. Equal entries are not always repeated.
Assays:
Rattus norvegicus [1] = experiment: Hyperlipidemic activity was assessed by measuring cholesterol in Sprague-Dawley male rats at 50 mg/kg; assay type: functional
Summary of the method: (§1)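 Sprague-Dawley rats were fed the hyperlipidemic Nath's diet for 15 days and dosed orally at 50 or 200 mg/kg, or at 6.25, 12.5 and 25 mg/kg on a diet with 0.5% cholesterol and cholic acid. After an 18-h fast they were killed on day 16, 24 h after the last dose. Serum total cholesterol and triglycerides were assayed, and liver weight was expressed per 100 g bodyweight. Groups were compared with Nath's-diet controls by Student's t test.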

Rattus norvegicus [2] = experiment: Hypolipidemic activity was assessed by measuring cholesterol in Sprague-Dawley male rats at 50 mg/kg; assay type: functional
Summary of the method: (§2)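 Male Sprague-Dawley rats (185-g mean bodyweight) on a normal diet were dosed orally for 4 consecutive days at 50 mg/kg or 200 mg/kg. They were fasted 18 h, and blood was drawn from the abdominal aorta 24 h after the last dose. Serum total cholesterol, triglycerides (mg/100 mL) and lipoprotein α-cholesterol (% of total cholesterol) were measured. Groups of 10–40 rats were compared with controls by Student's t test.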

Rattus norvegicus [3] = experiment: Hypolipidemic activity was assessed by measuring alpha-cholesterol in Sprague-Dawley male rats at 50 mg/kg; assay type: functional; summary of the method: as §2
[4] = Evaluated for the dose that causes 50 % lethality in Sprague-Dawley male rats; assay type: ADME, organism-based; conditions: rat, in vivo
Rattus norvegicus [5] = experiment: Hyperlipidemic activity was assessed by measuring liver weight in Sprague-Dawley male rats at 50 mg/kg; assay type: functional; summary of the method: as §1
Rattus norvegicus [6] = experiment: Hypolipidemic activity was assessed by measuring liver weight in Sprague-Dawley male rats at 50 mg/kg; assay type: functional
Rattus norvegicus [7] = experiment: Hypolipidemic activity was assessed by measuring triglycerides in Sprague-Dawley male rats at 50 mg/kg; assay type: functional; summary of the method: as §2
Rattus norvegicus [8] = experiment: Hyperlipidemic activity was assessed by measuring triglycerides in Sprague-Dawley male rats at 50 mg/kg; assay type: functional; summary of the method: as §1
Rattus norvegicus [9] = experiment: Hypolipidemic activity was assessed by measuring body weight in F 344 rats at 20 mg/kg
Rattus norvegicus [10] = experiment: Hypolipidemic activity was assessed inVariation of the enoyl-CoA oxide (umol/min mg) in F 344 rats at 20 mg/kg
Rattus norvegicus [11] = experiment: Hypolipidemic activity was assessed in variation of palmitoyl-CoA oxide (umol/min mg) in F 344 rats at 20 mg/kg
Rattus norvegicus [12] = experiment: Hypolipidemic activity was assessed in variation of the liver enzyme catalase was expressed as units per mg of protein in F 344 rats at 20 mg/kg
Rattus norvegicus [13] = experiment: Hypolipidemic activity was assessed in Variation of the carnitine acetyl transferase was expressed as units per mg of protein in F 344 rats at 20 mg/kg
Rattus norvegicus [14] = experiment: Hypolipidemic activity was assessed by measuring cholesterol in Sprague-Dawley male rats at 200 mg/kg; assay type: functional; summary of the method: as §2
Rattus norvegicus [15] = experiment: Hypolipidemic activity was assessed by measuring alpha-cholesterol in Sprague-Dawley male rats at 200 mg/kg; assay type: functional; summary of the method: as §2
[16] = (§3) Compound was evaluated for the dose that causes […] in Sprague-Dawley male rats; assay type: ADME, organism-based; conditions: rat, in vivo
Rattus norvegicus [17] = experiment: Hypolipidemic activity was assessed by measuring triglycerides in Sprague-Dawley male rats at 200 mg/kg; assay type: functional; summary of the method: as §2
Rattus norvegicus [18] = species: Rattus norvegicus; experiment: as §3; assay type: functional
Rattus norvegicus [19] = species: Rattus norvegicus; experiment: Compound dose that causes […] in Sprague-Dawley male rats; assay type: functional
Rattus norvegicus [20] = experiment: Hypolipidemic activity was assessed in Variation of the liver enzyme catalase was expressed as units per mg of protein in F 344 rats at 20 mg/kg
Rattus norvegicus [21] = experiment: Hyperlipidemic activity was assessed by measuring cholesterol in Sprague-Dawley male rats at 12.5 mg/kg; assay type: functional; summary of the method: as §1
Rattus norvegicus [22] = experiment: Hyperlipidemic activity was assessed by measuring cholesterol in Sprague-Dawley male rats at 25 mg/kg; assay type: functional; summary of the method: as §1
Rattus norvegicus [23] = experiment: Hyperlipidemic activity was assessed by measuring cholesterol in Sprague-Dawley male rats at 6.25 mg/kg; assay type: functional; summary of the method: as §1
Rattus norvegicus [24] = experiment: Hyperlipidemic activity was assessed by measuring liver weight in Sprague-Dawley male rats at 12.5 mg/kg; assay type: functional; summary of the method: as §1
Rattus norvegicus [25] = experiment: Hyperlipidemic activity was assessed by measuring liver weight in Sprague-Dawley male rats at 25 mg/kg; assay type: functional; summary of the method: as §1
Rattus norvegicus [26] = experiment: Hyperlipidemic activity was assessed by measuring liver weight in Sprague-Dawley male rats at 6.25 mg/kg; assay type: functional; summary of the method: as §1
Rattus norvegicus [27] = experiment: Hyperlipidemic activity was assessed by measuring triglycerides in Sprague-Dawley male rats at 12.50 mg/kg; assay type: functional; conditions: dose 12.5 mg/kg; summary of the method: as §1
Rattus norvegicus [28] = experiment: Hyperlipidemic activity was assessed by measuring triglycerides in Sprague-Dawley male rats at 25 mg/kg; assay type: functional; summary of the method: as §1
Rattus norvegicus [29] = experiment: Hyperlipidemic activity was assessed by measuring triglycerides in Sprague-Dawley male rats at 6.25 mg/kg; assay type: functional; summary of the method: as §1
Rattus norvegicus [30] = experiment: Hypolipidemic activity was assessed inVariation of the enoyl-CoA oxide (umol/min mg) in F 344 rats at 20 mg/kg.
Rattus norvegicus [31] = experiment: Hyperlipidemic activity was assessed in variation of palmitoyl-CoA oxide (umol/min mg) in F 344 rats at 20 mg/kg.
Rattus norvegicus [32] = experiment: Hypolipidemic activity was assessed in Variation of the liver enzyme catalase was expressed as units per mg of protein in F 344 rats at 20 mg/kg; remark: listed apart in the source
Rattus norvegicus [33] = experiment: Hypolipidemic activity was assessed by measuring liver weight in Sprague-Dawley male rats at 200 mg/kg; assay type: functional; summary of the method: as §1
Rattus norvegicus [34] = experiment: Hyperlipidemic activity was assessed by measuring triglycerides in Sprague-Dawley male rats at 200 mg/kg; assay type: functional; summary of the method: as §1
Rattus norvegicus [35] = experiment: Hyperlipidemic activity was assessed by measuring cholesterol in Sprague-Dawley male rats at 200 mg/kg
Rattus norvegicus [36] = experiment: Hypolipidemic activity was assessed in Variation of palmitoyl-CoA oxide (umol/min mg) in F 344 rats at 20 mg/kg
Rattus norvegicus [37] = experiment: Hypolipidemic activity was assessed in Variation of the enoyl-CoA oxide (umol/min mg) in F 344 rats at 20 mg/kg
Rattus norvegicus [38] = experiment: Hypolipidemic activity was assessed in Variation of the liver enzyme catalase was expressed as units per mg of protein. in F 344 rats at 20 mg/kg
[39] = dose 20 mg/kg, in the assay text read “F 344 rats at 20 mg/kg” for “Sprague-Dawley male rats at 50 mg/kg”

SMILES	Cholesterol (Rattus norvegicus [2]) [mg 100ml-1]	Alpha-cholesterol (Rattus norvegicus [3]; dose 50 mg/kg)	LD50 [4] [mg/kg]	Triglycerides (Rattus norvegicus [7]) [mg/100 mL]	Cholesterol (Rattus norvegicus [14]) [mg 100ml-1]	Alpha-cholesterol (Rattus norvegicus [15]) [%]	LD50 [16] [mg/kg]	Triglycerides (Rattus norvegicus [17]) [mg/100 mL]	further results
Cc1cccc(Nc2cc(Cl)nc(OCC(=O)O)n2)c1C	<57.3	<83.8%	1080	< 67.3					Cholesterol (Rattus norvegicus [1]): <548.8 mg 100ml-1; Liver weight (Rattus norvegicus [5]): 6.29 g 100g-1; Liver weight (Rattus norvegicus [6]; [39]): 4.5 g (100g of body weight)-1; Triglycerides (Rattus norvegicus [8]): <215.6 mg 100ml-1; Body weight (Rattus norvegicus [9]): 245 g; Enoyl-CoA hydratase (Rattus norvegicus [10]): 2.5 µM/min/mg; Palmitoyl-CoA oxid (Rattus norvegicus [11]): 0.088 µM/min/mg; Catalase (Rattus norvegicus [12]): 77 U/mg protein; Carnitine acetyl transferase (Rattus norvegicus [13]): 10 U/mg protein
Cc1cccc(Nc2nc(Cl)nc(N(C)C)n2)c1C					80.8	78.6	< 2000	< 91.4	
CN(C)c1nc(Cl)nc(N(C)C)n1	84.8	70%							
CSc1nc(Cl)cc(Nc2cccc(C)c2C)n1	<54.2	72.3%	1250	106					
Cc1cccc(Oc2cc(Cl)nc(N(C)C)n2)c1C					76.7	72.6	< 2000	102	
Cc1cccc(N(C)c2cc(Cl)nc(S)n2)c1C					65.8	74.4	1780	< 79.1	
Cc1cccc(N(C)c2cc(Cl)nc(N(C)C)n2)c1C					63.2	90	< 2500	89.8	
Cc1cccc(N(C)c2cc(Cl)nc(NCC(=O)O)n2)c1C	<68.4	77%	995	< 50					
Cc1cccc(Nc2nc(Cl)nc(OCC(=O)O)n2)c1C					72	<82.1	1180	< 65.5	
CN(C)c1cc(Cl)nc(N(C)C)n1	<103.7		< 2500						Alpha-cholesterol (Rattus norvegicus [3]; dose 200 mg/kg, in the assay text read “200 mg/kg” for “50 mg/kg”): 75.7%
Cc1cccc(Nc2nc(Cl)nc(N(C)CC(=O)O)n2)c1C					76.8	79.8	1220	< 74.6	
Cc1cccc(Oc2cc(Cl)nc(SCC(=O)O)n2)c1C	<67.7	77%	1290	< 56.4					
Cc1cccc(Nc2cc(Cl)nc(S)n2)c1C			1840		76.3	73.2		95.6	
Cc1cccc(Oc2cc(Cl)nc(OCC(=O)O)n2)c1C	67.1	74%	1210	91.1					
CCOc1nc(Nc2cccc(C)c2C)nc(SCC(=O)O)n1					70.3	<82.2		< 76.1	Cholesterol (Rattus norvegicus [18]): 1054.8 mg 100ml-1; LD50 (Rattus norvegicus [19]): 1120 mg/kg; Liver weight (Rattus norvegicus [5]): 6.53 g 100g-1; Liver weight (Rattus norvegicus [6]; [39]): 3.1 g (100g of body weight)-1; Triglycerides (Rattus norvegicus [8]): <214.3 mg 100ml-1; Body weight (Rattus norvegicus [9]): 248 g; Catalase (Rattus norvegicus [20]): 50 U/mg protein
CCOc1cc(Nc2cccc(C)c2C)nc(SCC(=O)NCCO)n1	<65.7	76.6%	2500	< 64.3					Cholesterol (Rattus norvegicus [1]): <479.8 mg 100ml-1; Liver weight (Rattus norvegicus [5]): 6.85 g 100g-1; Liver weight (Rattus norvegicus [6]; [39]): 5.9 g (100g of body weight)-1; Triglycerides (Rattus norvegicus [8]): <206.6 mg 100ml-1; Body weight (Rattus norvegicus [9]): 192 g; Catalase (Rattus norvegicus [20]): 67.5 U/mg protein
CCCCCCCCSc1nc(Cl)cc(Nc2cccc(C)c2C)n1	63.2	67.7%		96.5					
Cc1cccc(N(C)c2cc(Cl)nc(OCC(=O)O)n2)c1C	66.4	87.2%	1070	< 80.7					
CN(C)c1cc(Cl)nc(SCC(=O)O)n1		81.7% and 72.2%	< 2500						Cholesterol (Rattus norvegicus [2]; 50 mg/kg): <62.5 mg 100ml-1 and <69.4 mg 100ml-1
Cc1cccc(N(C)c2cc(Cl)nc(SCC(=O)O)n2)c1C	63.5	78.6%	1010	< 46.9					
CN(C)c1nc(N)nc(Cl)n1					<105.6	85.4	< 2000	< 78.2	
CN(C)c1nc(N)cc(Cl)n1					71.4	<87.4	< 2500	< 89.9	
Cc1cccc(Nc2cc(Cl)nc(NCC(=O)O)n2)c1C [ARONIXIL]	<63.6	76.7%	1020	< 71.6					Cholesterol (Rattus norvegicus [21]): 264.2 mg 100ml-1; Cholesterol (Rattus norvegicus [22]): <215.4 mg 100ml-1; Cholesterol (Rattus norvegicus [23]): 257.4 mg 100ml-1; Liver weight (Rattus norvegicus [24]): 5.14 g 100g-1; Liver weight (Rattus norvegicus [25]): 5.31 g 100g-1; Liver weight (Rattus norvegicus [26]): 4.82 g 100g-1; Liver weight (Rattus norvegicus [6]; [39]): 4.2 g (100g of body weight)-1; Triglycerides (Rattus norvegicus [27]): 263.8 mg 100ml-1; Triglycerides (Rattus norvegicus [28]): 312.1 mg 100ml-1; Triglycerides (Rattus norvegicus [29]): <205.2 mg 100ml-1; Body weight (Rattus norvegicus [9]): 266 g; Enoyl-CoA hydratase (Rattus norvegicus [30]): 3.7 uM min-1 (mg of protein)-1; Palmitoyl-CoA oxid (Rattus norvegicus [31]): 0.056 µM/min/mg; Liver catalase (Rattus norvegicus [32]): 61 mg of protein; Carnitine acetyl transferase (Rattus norvegicus [13]): 11 U/mg protein
Cc1cccc(Nc2cc(Cl)nc(N(C)C)n2)c1C [LODINIXIL]	57.8	69.6%	< 2500	96.5					Liver weight (Rattus norvegicus [33]): 5.97 g 100g-1; Liver weight (Rattus norvegicus [6]; [39]): 3.9 g (100g of body weight)-1; Triglycerides (Rattus norvegicus [34]): <182 mg 100ml-1; Body weight (Rattus norvegicus [9]): 268 g; Cholesterol (Rattus norvegicus [35]): 771 mg 100ml-1; Palmitoyl-CoA oxid (Rattus norvegicus [36]): 0.015 µM/min/mg; Enoyl-CoA hydratase (Rattus norvegicus [37]): 3.8 µM/min/mg; Catalase (Rattus norvegicus [38]): 38 U/mg protein; Carnitine acetyl transferase (Rattus norvegicus [13]): 7 U/mg protein
Cc1cccc(Nc2cc(Cl)nc(SCC(=O)O)n2)c1C [PIRINIXIC ACID]		75.1%	1050						Liver weight (Rattus norvegicus [6]; dose 50 mg/kg): 8.23 g 100g-1 and 8.88 g 100g-1
